# Data: ChEMBL document CHEMBL1123265, “Synthesis and antihypertensive activity of 4-(cyclic amido)-2H-1-benzopyrans” (1986)
# Tests used:
# Format in all cases: functional
# [1] = tested on: Rattus norvegicus; assay: Maximum fall in blood pressure was evaluated at an oral dose of 0.3 mg/kg in (SHR) spontaneous hypertensive rats
# In short: (§1)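 Conscious spontaneously hypertensive rats (Okamoto-derived, 14–24 weeks old; systolic pressure >180 mmHg counted as hypertensive), six or more per dose level. Given orally by dosing needle into the esophagus as solution or suspension in 1% w/v methylcellulose. Systolic pressure read by tail cuff, each reading the mean of at least six recordings, taken before dosing and at intervals up to 6 h; maximum fall recorded.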
# [2] = tested on: Rattus norvegicus; assay: Maximum fall in blood pressure was evaluated at an oral dose of 1.0 mg/kg in (SHR) spontaneous hypertensive rats; in short: as §1
# [3] = tested on: Rattus norvegicus; assay: Maximum fall in blood pressure was evaluated at an oral dose of 0.1 mg/kg in (SHR) spontaneous hypertensive rats; in short: as §1
# [4] = tested on: Rattus norvegicus; assay: Maximum fall in blood pressure was evaluated at an oral dose of 10.0 mg/kg in (SHR) spontaneous hypertensive rats; in short: as §1
# [5] = tested on: Rattus norvegicus; assay: Maximum fall in blood pressure was evaluated at an oral dose of 10 mg/kg in (SHR) spontaneous hypertensive rats; in short: as §1
# [6] = tested on: Rattus norvegicus; assay: Maximum fall in blood pressure was evaluated at an oral dose of 3.0 mg/kg in (SHR) spontaneous hypertensive rats; in short: as §1
# [7] = tested on: Rattus norvegicus; assay: Maximum fall in blood pressure was evaluated at an oral dose of 0.03 mg/kg in (SHR) spontaneous hypertensive rats; in short: as §1
Structure (SMILES),Max fall in blood pressure [1] [%],Max fall in blood pressure [2] [%],also measured
CC1(C)C=C(N2CCCC2=O)c2cc(C#N)ccc2O1,47,–,–
CC1(C)Oc2ccc(C#N)cc2C(N2CCSC2=O)[C@@H]1O (stereo partly specified),27,30,–
CC1(C)Oc2ccc(C#N)cc2C(N2CCNCC2=O)[C@@H]1O (stereo partly specified),53,–,Max fall in blood pressure [3]: 28%
CC1(C)Oc2ccc(C#N)cc2C(N2CCCCCC2=O)[C@@H]1O (stereo partly specified),–,10,–
CC1(C)Oc2ccc(C=O)cc2C(N2CCCC2=O)[C@@H]1O (stereo partly specified),–,–,Max fall in blood pressure [4]: 25%
CC1(C)Oc2c(cccc2[N+](=O)[O-])C(N2CCCC2=O)[C@@H]1O (stereo partly specified),–,7,–
CC1(C)C=C(N2CCCCC2=O)c2cc(C#N)ccc2O1,25,55,–
CC(=O)Nc1cc2c(cc1[N+](=O)[O-])C(N1CCCC1=O)[C@H](O)C(C)(C)O2 (stereo partly specified),62,–,Max fall in blood pressure [3]: 37%
CC1(C)Oc2ccc(C#N)cc2C(N2CC[N+](C)(C)CC2=O)[C@@H]1O.[I-] (stereo partly specified),–,9,–
COC(=O)c1ccc2c(c1)C(N1CCCCC1=O)[C@H](O)C(C)(C)O2 (stereo partly specified),13,42,–
CC1(C)Oc2ccc(C#N)cc2C(N2CCCC2)[C@@H]1O (stereo partly specified),21,29,Max fall in blood pressure [3]: 8%
CC1(C)Oc2ccc(C#N)cc2C(N2CCCC2=O)[C@@H]1OC=O (stereo partly specified),31,36,–
CC1Oc2ccc([N+](=O)[O-])cc2C(N2CCCC2=O)[C@@H]1O (stereo partly specified),–,–,Max fall in blood pressure [4]: 34%
CC(=O)c1ccc2c(c1)C(N1CCCCC1=O)[C@H](O)C(C)(C)O2 (stereo partly specified),29,66,–
CC1(C)Oc2ccc(C#N)cc2C(N2CCCCCCC2=O)[C@@H]1O (stereo partly specified),–,–,Max fall in blood pressure [4]: 11%
CC1(C)Oc2ccc(C#N)cc2C(N2CCSCC2=O)[C@@H]1O (stereo partly specified),–,9,Max fall in blood pressure [5]: 12%
CC1(C)CC(N2CCCC2=O)c2cc(C#N)ccc2O1 (stereo unspecified),–,15,Max fall in blood pressure [6]: 45%
CC1(C)Oc2ccc(C#N)cc2C(N2OCCC2=O)[C@@H]1O (stereo partly specified),–,–,Max fall in blood pressure [4]: 19%
CC1(C)Oc2ccc(Cl)cc2C(N2CCCC2=O)[C@@H]1O (stereo partly specified),–,8,Max fall in blood pressure [5]: 37%
CC1(C)Oc2ccc([N+](=O)[O-])cc2C(N2CCCC2=O)[C@@H]1O (stereo partly specified),27,63,–
CC(=O)c1ccc2c(c1)C(N1CCCC1=O)[C@H](O)C(C)(C)O2 (stereo partly specified),33,56,–
COC(=O)c1ccc2c(c1)C(N1CCCC1=O)[C@H](O)C(C)(C)O2 (stereo partly specified),11,20,Max fall in blood pressure [5]: 44%
CC1(C)Oc2cc([N+](=O)[O-])c(N)cc2C(N2CCCC2=O)[C@@H]1O (stereo partly specified),–,25,–
CC1(C)Oc2ccc(C#N)cc2C(N2CCCCC2=O)[C@@H]1O (stereo partly specified),49,59,Max fall in blood pressure [3]: 46%; Max fall in blood pressure [7]: 27%
CC(=O)c1ccc2c(c1)C(N1CCCC1=O)=CC(C)(C)O2,–,48,–

Structure (SMILES),Max fall in blood pressure [1] [%],Max fall in blood pressure [2] [%],also measured
CC1(C)Oc2ccc(C#N)cc2C(N2CCCC2=O)[C@@H]1O (stereo partly specified),39,47,Max fall in blood pressure [3]: 13%
CC(=O)c1ccc2c(c1)C(N1CCN(C(=O)c3ccc(F)cc3)CC1=O)[C@H](O)C(C)(C)O2 (stereo partly specified),–,–,Max fall in blood pressure [4]: 16%
CC1(C)Oc2ccc(C#N)cc2C(N2CCN(Cc3ccccc3)CC2=O)[C@@H]1O (stereo partly specified),26,35,Max fall in blood pressure [3]: 10%
CC1(C)C=C(N2CCSC2=O)c2cc(C#N)ccc2O1,9,27,–
CC(=O)Nc1cc2c(cc1[N+](=O)[O-])OC(C)(C)[C@@H](O)C2N1CCCC1=O (stereo partly specified),–,3,Max fall in blood pressure [6]: 14%
CN1CCCN(C2=CC(C)(C)Oc3ccc(C#N)cc32)C1=O,–,29,–
CC1(C)C=C(N2CCCCCC2=O)c2cc(C#N)ccc2O1,–,15,Max fall in blood pressure [5]: 36%
CC1(C)Oc2ccc(C#N)cc2C(N2CCOCC2=O)[C@@H]1O (stereo partly specified),26,27,–
CC1(C)C=C(N2CCCC2=O)c2cc([N+](=O)[O-])ccc2O1,–,68,–
CC1(C)Oc2ccccc2C(N2CCCC2=O)[C@@H]1O (stereo partly specified),–,–,Max fall in blood pressure [5]: 9%
CC1(C)Oc2cc([N+](=O)[O-])ccc2C(N2CCCC2=O)[C@@H]1O (stereo partly specified),12,56,Max fall in blood pressure [5]: 68%
CC(=O)N1CCN(C2c3cc(C#N)ccc3OC(C)(C)[C@H]2O)C(=O)C1 (stereo partly specified),–,17,Max fall in blood pressure [6]: 23%
CC1(C)Oc2ccc(C#N)cc2C(N2CCN(C(=O)c3ccco3)CC2=O)[C@@H]1O (stereo partly specified),–,15,Max fall in blood pressure [6]: 43%
CC1(C)Oc2ccc(C#N)cc2C(N2CCN(C(=O)c3ccccc3)CC2=O)[C@@H]1O (stereo partly specified),–,–,Max fall in blood pressure [4]: 14%
CN1CCCN(C2c3cc(C#N)ccc3OC(C)(C)[C@H]2O)C1=O (stereo partly specified),–,23,–
CCCCN1CCN(C2c3cc(C#N)ccc3OC(C)(C)[C@H]2O)C(=O)C1 (stereo partly specified),48,61,Max fall in blood pressure [3]: 18%
CC1(C)Oc2ccc(C#N)cc2C(N2CCOC2=O)[C@@H]1O (stereo partly specified),20,29,–
CC1(C)C=C(N2CCCC2=O)c2cc(Cl)ccc2O1,–,–,Max fall in blood pressure [4]: 36%
CC(=O)O[C@H]1C(N2CCCC2=O)c2cc(C#N)ccc2OC1(C)C (stereo partly specified),–,30,Max fall in blood pressure [6]: 39%
CC1(C)Oc2ccc(C#N)cc2C(N2CCCC2=S)[C@@H]1O (stereo partly specified),39,–,Max fall in blood pressure [3]: 16%
O=C1CCCN1C1c2cc([N+](=O)[O-])ccc2OC[C@H]1O (stereo partly specified),–,–,Max fall in blood pressure [4]: 5%
CN1CCN(C2c3cc(C#N)ccc3OC(C)(C)[C@H]2O)C(=O)C1 (stereo partly specified),37,–,Max fall in blood pressure [3]: 20%
"CC1(C)Oc2ccc(C#N)cc2C(N2CCCC2=O)C1O (single isomer, unassigned) [CROMAKALIM]",47,–,Max fall in blood pressure [3]: 31%
"CC1(C)Oc2ccc(C#N)cc2[C@@H](N2CCCC2=O)[C@@H]1O (single isomer, unassigned) [LEVCROMAKALIM]",–,23,Max fall in blood pressure [4]: 46%
COC(=O)C1=C(C)NC(C)=C(C(=O)OC)C1c1ccccc1[N+](=O)[O-] [NIFEDIPINE],–,13,Max fall in blood pressure [4]: 36%; Max fall in blood pressure [6]: 27%
